In PubChem BioAssay AID1263 (The Scripps Research Institute Molecular Screening Center, 2008):
This is one part of the list. Values without a mark were called inactive. Activity calls are given as the source filed them.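 How the source made its calls: active means triplicate mean inhibition exceeding the hit cutoff computed for the primary STAT1 screen (cut at about 35% in these data); inactive means the rest.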

Test: blockers of IFN-gamma STAT1 reporter activity – cell-based, HTS, luciferase reporter, confirmation (AID 1263)
Details: NIH 3T3 STAT1-luciferase reporter, luminescence, at 5.5 µM, hits give high values
In short: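 System: NIH 3T3 STAT1-luciferase reporter cells | Reagent: IFN-gamma stimulus, 3.0 ng/mL | Doses: One dose only | Timing: 1 h compound, 4 h IFN-gamma at 37 °C | Measured by: Luciferase luminescence | Evaluation: Percent inhibition, DMSO as 0% and nifuroxazide as 100% | Controls: Nifuroxazide 300 µM high, DMSO low | Replication: Triplicate wells per compound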

Row | SMILES | inhibition
1 | CCOC(=O)C(=CNc1cccc(C)n1)C(=O)OCC | 32.5%
2 | Cc1ccc(C2=Nc3c(ccc4ccccc34)C(c3ccncc3)=NN2)cc1 | 60.4% (active)
3 | O=C(CCl)N(Cc1cccc([N+](=O)[O-])c1)c1cccc(Cl)c1 | 33.3%
4 | NS(=O)(=O)c1cccc(NC(=O)CSc2nc3ccccc3n2-c2ccccc2)c1 | 31.4%
5 | C[C@@H]1C[C@@H]2O[C@H]2/C=C\C=C\C(=O)Cc2c(Cl)c(O)cc(O)c2C(=O)O1 | 61% (active)
6 | CCOC(=O)N1CCN(C(=O)CSc2nnc(-c3c[nH]c4ccccc34)n2CCOC)CC1 | 33.9%
7 | COc1ccc(C2CC(c3cccs3)=NN2c2nc(C)c(C(C)=O)s2)cc1OC (stereo not given) | 20.8%
8 | COC(=O)C1=CN(Cc2ccc(OC)c(OC)c2)C=C(C(=O)OC)C1c1cccs1 | 38.3% (active)
9 | CCOC(=O)N1CCN(C(=O)C2CCN(c3ncnc4c3sc3cccc(F)c34)CC2)CC1 | 41.5% (active)
10 | COc1ccc(C(=O)Nc2ccccc2C(=O)N/N=C/c2ccccc2OC)cc1 | 0.25%
